What was measured:
[1] = system: WEHI-164; assay: Antiproliferative activity against mouse WEHI164 cells assessed as reduction of cell growth after 72 hrs by MTT method; type: functional, cell-based; settings: WEHI-164, 72 h
Outline: (§1)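 Cells (3.4 × 10^4) seeded in 96-well plates, left to adhere 2 h at 37 °C in 5% CO2. Medium replaced with fresh medium, then 1:4 serial dilutions of compound added. Incubation 72 h. MTT (5 mg/mL stock) added for 3 h. Crystals dissolved in 50% DMF/20% SDS, pH 4.5, and OD read at 620 nm. % dead cells = 100 − (OD treated/OD control)×100. IC50 taken versus control.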

[2] = system: J774; assay: Antiproliferative activity against mouse J774 cells assessed as reduction of cell growth after 72 hrs by MTT method; type: cell-based; settings: J774, 72 h; outline: as §1
[3] = system: HEK293; assay: Antiproliferative activity against HEK293 cells assessed as reduction of cell growth after 72 hrs by MTT method; type: cell-based; settings: Homo sapiens, HEK293, 72 h; outline: as §1

Compound | IC50 [1] [nM] | IC50 [2] [nM] | IC50 [3] [nM]
C[C@@H]1O[C@@H](O[C@H]2[C@H](O[C@H]3CC[C@]4(C)[C@H]5CC=C6[C@@H]7CC(C)(C)CC[C@]7(C(=O)O[C@@H]7O[C@H](CO[C@@H]8O[C@H](CO)[C@@H](O[C@@H]9O[C@@H](C)[C@H](O)[C@@H](O)[C@H]9O)[C@H](O)[C@H]8O)[C@@H](O)[C@H](O)[C@H]7O)CC[C@@]6(C)[C@]5(C)CC[C@H]4C3(C)C)OC[C@H](O)[C@@H]2O)[C@H](O)[C@H](O)[C@H]1O [HEDERASAPONIN B] | 600 | 60 | 
C[C@@H]1O[C@@H](O[C@H]2[C@H](O)[C@@H](O)[C@H](OC[C@H]3O[C@@H](OC(=O)[C@]45CCC(C)(C)C[C@H]4C4=CC[C@@H]6[C@@]7(C)CC[C@H](O[C@@H]8OC[C@H](O)[C@H](O)[C@H]8O[C@@H]8O[C@H](C)[C@@H](O)[C@H](O)[C@H]8O)[C@@](C)(CO)[C@@H]7CC[C@@]6(C)[C@]4(C)CC5)[C@H](O)[C@@H](O)[C@@H]3O)O[C@@H]2CO)[C@H](O)[C@H](O)[C@H]1O | 1900 | 460 | 
C[C@@H]1O[C@@H](O[C@H]2[C@H](O[C@H]3CC[C@]4(C)[C@H]5CC=C6[C@@H]7CC(C)(C)CC[C@]7(C(=O)O[C@@H]7O[C@H](CO[C@@H]8O[C@H](CO)[C@@H](O[C@@H]9O[C@@H](C)[C@H](O)[C@@H](O[C@@H]%10O[C@H](CO)[C@@H](O)[C@H](O)[C@H]%10O)[C@H]9O)[C@H](O)[C@H]8O)[C@@H](O)[C@H](O)[C@H]7O)CC[C@@]6(C)[C@]5(C)CC[C@H]4C3(C)C)OC[C@H](O)[C@@H]2O)[C@H](O)[C@H](O[C@@H]2O[C@H](CO)[C@@H](O)[C@H](O)[C@H]2O)[C@H]1O |  | 180 | 170
C[C@@H]1O[C@@H](O[C@H]2[C@H](O[C@H]3CC[C@@]4(C)[C@@H](CC[C@]5(C)[C@@H]4CC=C4[C@@H]6CC(C)(C)CC[C@]6(C(=O)O)CC[C@]45C)[C@]3(C)CO)OC[C@H](O)[C@@H]2O)[C@H](O)[C@H](O[C@@H]2O[C@H](CO)[C@@H](O)[C@H](O)[C@H]2O)[C@H]1O |  | 70 | 
C[C@@H]1O[C@@H](O[C@H]2[C@H](O)[C@@H](O)[C@H](OC[C@H]3O[C@@H](OC(=O)[C@]45CCC(C)(C)C[C@H]4C4=CC[C@@H]6[C@@]7(C)CC[C@H](O[C@@H]8OC[C@H](O)[C@H](O)[C@H]8O[C@@H]8O[C@@H](C)[C@H](O)[C@@H](O[C@@H]9O[C@H](CO)[C@@H](O)[C@H](O)[C@H]9O)[C@H]8O)C(C)(C)[C@@H]7CC[C@@]6(C)[C@]4(C)C[C@H]5O)[C@H](O)[C@@H](O)[C@@H]3O)O[C@@H]2CO)[C@H](O)[C@H](O)[C@H]1O | 240 | 110 | 150
C[C@@H]1O[C@@H](O[C@H]2[C@H](O[C@H]3CC[C@]4(C)[C@H]5CC=C6[C@@H]7CC(C)(C)CC[C@]7(C(=O)O)[C@H](O)C[C@@]6(C)[C@]5(C)CC[C@H]4C3(C)C)OC[C@H](O)[C@@H]2O)[C@H](O)[C@H](O[C@@H]2O[C@H](CO)[C@@H](O)[C@H](O)[C@H]2O)[C@H]1O |  | 190 | 
Sc1ncnc2nc[nH]c12 [MERCAPTOPURINE ANHYDROUS] | 17 | 3 | 
C[C@@H]1O[C@@H](O[C@H]2[C@H](O)[C@@H](O)[C@H](OC[C@H]3O[C@@H](OC(=O)[C@]45CCC(C)(C)C[C@H]4C4=CC[C@@H]6[C@@]7(C)CC[C@H](O[C@@H]8OC[C@H](O)[C@H](O)[C@H]8O[C@@H]8O[C@@H](C)[C@H](O)[C@@H](O[C@@H]9O[C@H](CO)[C@@H](O)[C@H](O)[C@H]9O)[C@H]8O)C(C)(C)[C@@H]7CC[C@@]6(C)[C@]4(C)CC5)[C@H](O)[C@@H](O)[C@@H]3O)O[C@@H]2CO)[C@H](O)[C@H](O)[C@H]1O | 1800 |  | 520
C[C@@H]1O[C@@H](O[C@H]2[C@H](O)[C@@H](O[C@@H]3O[C@H](CO)[C@@H](O)[C@H](O)[C@H]3O)[C@H](OC[C@H]3O[C@@H](OC(=O)[C@]45CCC(C)(C)C[C@H]4C4=CC[C@@H]6[C@@]7(C)CC[C@H](O[C@@H]8OC[C@H](O)[C@H](O)[C@H]8O[C@@H]8O[C@@H](C)[C@H](O)[C@@H](O[C@@H]9O[C@H](CO)[C@@H](O)[C@H](O)[C@H]9O)[C@H]8O)[C@@](C)(CO)[C@@H]7CC[C@@]6(C)[C@]4(C)CC5)[C@H](O)[C@@H](O)[C@@H]3O)O[C@@H]2C)[C@H](O)[C@H](O)[C@H]1O | 260 | 100 | 320
C[C@@H]1O[C@@H](O[C@H]2[C@H](O)[C@@H](O)[C@H](OC[C@H]3O[C@@H](OC(=O)[C@]45CCC(C)(C)C[C@H]4C4=CC[C@@H]6[C@@]7(C)CC[C@H](O[C@@H]8OC[C@H](O)[C@H](O)[C@H]8O[C@@H]8O[C@H](C)[C@@H](O)[C@H](O)[C@H]8O)C(C)(C)[C@@H]7CC[C@@]6(C)[C@]4(C)CC5)[C@H](O)[C@@H](O)[C@@H]3O)O[C@@H]2CO)[C@H](O)[C@H](O)[C@H]1O |  | 100 | 200

— ChEMBL document CHEMBL1155685, “Antiproliferative triterpene saponins from Trevesia palmata” (J Nat Prod, 2000)
